Usually MIC stands for the lowest concentration that inhibits growth of the organism. Low readings indicate greater potency, high ones weaker potency.

Molecules are shown by their SMILES. In brackets after ≈: the same amount, converted by molar mass.

Type in all cases: functional
Assay [1] has as its system Staphylococcus aureus. The assay can be described thus: Antimicrobial activity against Staphylococcus aureus SG 511 after 24 hrs by microtiter plate based MIC assay. The conditions noted are these: SG 511, 24 h. The procedure, abridged:
(§1)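 Broth microdilution MIC in LB broth. Compounds were twofold serially diluted in 0.5% MeOH, and reference antibiotics were diluted from 40 to 0.31 μg/mL per well. The bacterial inoculum was adjusted by turbidity at 600 nm to a 0.5 McFarland standard. Test solution was added at one part to nine parts culture, then incubated at 36 °C for 24 h. The assay was run in triplicate, with vehicle-matched blank growth controls.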

For assay [2], the system named is Staphylococcus aureus. The assay can be described thus: Antimicrobial activity against methicillin-resistant Staphylococcus aureus 3089 after 24 hrs by microtiter plate based MIC assay. To be noted: Staphylococcus aureus, 3089, 24 h. In short, it runs like this: as §1
A further assay concerns Vibrio parahaemolyticus. The assay can be described thus: Antimicrobial activity against multidrug-resistant Vibrio parahaemolyticus 7001 after 24 hrs by microtiter plate based MIC assay. To be noted: Vibrio parahaemolyticus, 7001, 24 h. The procedure, abridged:
as §1

`CN(C)[C@@H]1C(O)=C(C(N)=O)C(=O)[C@@]2(O)C(O)=C3C(=O)c4c(O)cccc4[C@@](C)(O)[C@H]3C[C@@H]12` [TETRACYCLINE] yielded an MIC in the assay on Staphylococcus aureus [1] of 1.25 µg/mL (≈ 2.81 µM).

As for `CCCCCCCC[C@]1(OC)O[C@@H](OC)c2c(O)cccc21` [PAECILOCIN C], the values for the MIC in the assay on Staphylococcus aureus [2], against Vibrio parahaemolyticus and against Staphylococcus aureus [1] were 40 µg/mL (≈ 130 µM), over 40 µg/mL and 20 µg/mL (≈ 64.8 µM), respectively.

Turning to `CCCCCCCC[C@]1(OC)O[C@H](OC)c2c(O)cccc21` [PAECILOCIN B], the MIC in the assay on Staphylococcus aureus [2] is 20 µg/mL (≈ 64.8 µM); in the assay on Vibrio parahaemolyticus, over 40 µg/mL; against Staphylococcus aureus [1] it was 5 µg/mL (≈ 16.2 µM).

On to `CCCCCCCC[C@@H]1OC(=O)c2c(O)cccc21` [PAECILOCIN A], for which the MIC in the assay on Staphylococcus aureus [2], against Vibrio parahaemolyticus and against Staphylococcus aureus [1] was over 40 µg/mL throughout.

In turn, `C[C@H]1COc2c(N3CCN(C)CC3)c(F)cc3c(=O)c(C(=O)O)cn1c23.C[C@H]1COc2c(N3CCN(C)CC3)c(F)cc3c(=O)c(C(=O)O)cn1c23.O` [LEVOFLOXACIN] came in with an MIC against Vibrio parahaemolyticus of 0.156 µg/mL.

In the assay on Staphylococcus aureus [2], `CN[C@H](CC(C)C)C(=O)N[C@H]1C(=O)N[C@@H](CC(N)=O)C(=O)N[C@H]2C(=O)N[C@H]3C(=O)N[C@H](C(=O)N[C@H](C(=O)O)c4cc(O)cc(O)c4-c4cc3ccc4O)[C@H](O)c3ccc(c(Cl)c3)Oc3cc2cc(c3O[C@@H]2O[C@H](CO)[C@@H](O)[C@H](O)[C@H]2O[C@H]2C[C@](C)(N)[C@H](O)[C@H](C)O2)Oc2ccc(cc2Cl)[C@H]1O` [VANCOMYCIN] had an MIC of 0.625 µg/mL (≈ 0.431 µM).

Source of the values: ChEMBL document CHEMBL1817603, “Antibacterial polyketides from the jellyfish-derived fungus Paecilomyces variotii” (2011).
